m5-HT2A agonist: activates the mouse 5-HT2A serotonin receptor; P35363; CHO-K1 mHTR2A beta-arrestin complementation, luminescence; percent of 30 µM serotonin response; activation, % at 7.6 µM; 360,000 compounds, 0.66% hits; AID 624169;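 active means activation above a run cutoff, the mean activation of all tested compounds plus 3 SD, cut at about 14% in these data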
EBI2 antag: antagonists of human EBI2 receptor. P32249. EBI2 beta-arrestin recruitment, luminescence, 7a,25-OHC stimulated. inhibition, % at 5 µM. 360,000 compounds, 0.81% hits. AID 651636; in the data active means inhibition above about 38%;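 further: enzyme fragment complementation signal reports receptor beta-arrestin coupling in cells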
MC4R antag cAMP: human MC4R antagonism in cAMP assay | MC4R-expressing cells, MTII-stimulated cAMP, LANCE TR-FRET | P32245 | inhibition, % at 6.5 µM | 360,000 compounds, 0.48% hits;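 active means inhibition above its plate's cutoff, the mean of tested wells on that plate plus 3 SD, cut at about 29% in these data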
Target sequence (P32245 whole entry, looked up): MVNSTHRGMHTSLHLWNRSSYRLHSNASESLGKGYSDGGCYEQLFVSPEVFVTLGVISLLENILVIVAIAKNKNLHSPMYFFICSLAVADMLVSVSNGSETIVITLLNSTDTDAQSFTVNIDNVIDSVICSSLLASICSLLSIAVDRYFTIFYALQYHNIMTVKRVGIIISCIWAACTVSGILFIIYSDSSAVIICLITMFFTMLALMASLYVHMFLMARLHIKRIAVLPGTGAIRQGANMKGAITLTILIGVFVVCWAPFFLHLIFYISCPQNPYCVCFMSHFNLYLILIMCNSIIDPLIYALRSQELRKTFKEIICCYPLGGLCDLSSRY
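Test system: U2OS cells stably expressing human melanocortin 4 receptor (MC4R); also added: Melanotan II challenge; compound: 6.5 µM single dose; timing: 30-min compound preincubation, 1-h Melanotan II challenge, 1-h detection, room temperature; signal: Eu-cAMP/anti-cAMP TR-FRET, emission 671 nm; repeats: one well per compound, no replicates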
MC4R ag barr: activates human MC4R beta-arrestin recruitment. P32245. 360,000 compounds, 0.98% hits. activation, % at 8.9 µM. U2OS MC4R beta-arrestin complementation, luminescence; percent of melanotan II response, DMSO zero. AID 540308;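 active means activation above a per-plate cutoff, the mean activation of sample wells on that plate plus 3 SD, cut at about 8% in these data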
Large screens that a line does not name were inactive. In the library only some 2.8% were active in any assay of this set; here they are far more common.

COc1ccc(-c2nc(C#N)c(N3CCc4ccccc4C3)o2)cc1OC	MC4R ag barr 12
CCOC(=O)C1(C)CCN1C(=O)c1ccc(C)cc1 (stereo not given)	none
Cc1cc(-n2c(SCC(=O)NCCC3=CCCCC3)nc3n[nH]c(C)c3c2=N)ccc1Cl	MC4R ag barr 15
CCOC(=O)Cn1c(=O)oc2cc(S(=O)(=O)N3CCCc4ccccc43)ccc21	MC4R antag cAMP 30
COC(=O)[C@H](Cc1ccccc1)NC(=O)NCCc1ccc(S(N)(=O)=O)cc1	none
O=C1/C(=C/Nc2cccc([N+](=O)[O-])c2)CCc2ccccc21	MC4R ag barr 9.2
O=C(C[C@H]1CC[C@@H]2[C@H](COC[C@@H](O)CN2Cc2ccc(Cl)cc2)O1)NCCc1ccccc1	none (no result: MC4R antag cAMP, MC4R ag barr)
CCCCC(=O)N(C)c1c(C)nc2ccc(C(=O)N3CCNC(=O)C3)cn12	none
N#Cc1cc(Oc2cccc3cccnc23)c(-n2nnc3ccccc32)cc1C#N	EBI2 antag 79
Cc1nc2ccccc2n1CCC(=O)O	none
CC(=O)C1=C(O)C(=O)OC1c1ccc(C)cc1 (stereo not given)	none
Cc1cc(NN)nc(NS(=O)(=O)c2ccccc2Cl)n1	none
O=C(CCC1CCCN(Cc2ccc3c(c2)OCCO3)C1)NCc1ccc(F)c(F)c1 (stereo not given)	none
COc1ccc(CCC(C)NCc2ccc(Cl)c(Cl)c2)cc1 (stereo not given)	none
COc1ccc(-n2c(COc3ccc(C)cc3)nnc2SCC(N)=O)cc1	none
COc1ccc(Br)cc1CN(C)C(=O)c1ccccc1SCC(=O)N1CCCC1	none
O=C(Nc1ccc(N2CCN(c3ncccc3C(F)(F)F)CC2)nc1)c1cccs1	MC4R ag barr 9.6
Cc1c(Cc2ccccc2)[n+](=O)c2ccccc2n1[O-]	none
CCOC(=O)Cn1cc(C#N)c2cccc(CC)c21	none
Cc1ccc(C(=O)Oc2coc(CSc3nnc(NC(=O)c4cccs4)s3)cc2=O)cc1	MC4R ag barr 9.2
O=C(C#Cc1ccccc1)c1ccc([N+](=O)[O-])cc1	none
Nc1ccc(S(=O)(=O)Nc2nccs2)cc1N=Nc1ccccc1[N+](=O)[O-]	none
FC(F)(F)c1cccc(NC(=S)N2CCN(c3cccc(C(F)(F)F)c3)CC2)c1	m5-HT2A agonist 15, MC4R ag barr 9.2
Cc1cc(C(=O)Nc2cccnc2)on1	m5-HT2A agonist 15
O=C(O)c1ccc(-c2nc(-c3ccc(Cl)c(Cl)c3)cs2)cc1	MC4R antag cAMP 31.2
O=S(=O)(NC1CC(NS(=O)(=O)OCC(Cl)(Cl)Cl)C2CCCCC12)OCC(Cl)(Cl)Cl (stereo not given)	m5-HT2A agonist 15.4
Cc1ccc(C)c(NC(=O)CN(C)C(=O)c2ccc(COc3ccccc3)cc2)c1	none
CC(C)(C)Cc1c(-c2ccco2)nc2ccc(Cl)cn12	none (no result: MC4R antag cAMP, MC4R ag barr)
CC1=C(C(=O)N2CCOCC2)CC(CC(=O)NCC2CCCCC2)C(=O)N1CCC1=CCCCC1 (stereo not given)	none
Cc1ccc(-n2sc3ccccc3c2=O)cc1S(=O)(=O)N1CCCCC1	m5-HT2A agonist 17.0, MC4R antag cAMP 53.3
Cc1ccc(CNC(=O)C2CCC(=O)N(CCc3ccc(Cl)cc3)C2)cc1 (stereo not given)	EBI2 antag 49
Cc1cccc(CN2CCN([C@H]3CS(=O)(=O)N[C@@H]3COCc3ccccc3)CC2)c1	none (no result: MC4R antag cAMP, MC4R ag barr)
Cc1nc2ccccc2n2c(O)c(CC(=O)O)cc12	MC4R ag barr 8.3
CCCCCCCCNS(=O)(=O)CCNCc1ccccc1	none
COc1ccc(-c2cn[nH]c2-c2ccc(OCc3ccccc3)cc2O)cc1	MC4R ag barr 9.3
CC(=O)Nc1cccc(C(=O)/C=C/c2ccc(N(C)C)cc2)c1	EBI2 antag 43.5
O=C(Nc1ccc(Cl)cc1)c1ccc2sc([C@@H]3O[C@H](CO)[C@H](O)[C@H](O)[C@H]3O)nc2c1	none
COc1ccc(/C=C/C(=O)NCc2cn(C)nc2C)cc1COc1ccc(Br)cc1	MC4R ag barr 9.1
CCS(=O)(=O)N1CCN(C(=O)COc2ccc(-c3ccccc3)cc2)CC1	none
O=[N+]([O-])c1ccc(N/N=C/c2c[nH]c3ccccc23)cc1	EBI2 antag 41.7
Cc1cc2c(cc1C)CSC(c1ccc(O)cc1)SC2	MC4R ag barr 8.6
COc1cccc(C(C(=O)NCc2ccccc2)N2CCN(C(=O)C3CCCO3)CC2)c1OC (stereo not given)	none (no result: MC4R antag cAMP, MC4R ag barr)
COc1ccc(Oc2ccc(/C=C/C(=O)c3ccc(O)cc3)cc2[N+](=O)[O-])cc1	EBI2 antag 79

Bioassay records: PubChem, several laboratories
